# Source: PubChem
# MEKK2mut PB1 HTS: signal of MEK5 binding to mutant human MEKK2 PB1 domain; hit rate 0.35% among 290,000; percent response, % at 10 µM; bead flow cytometry, Alexa488-MEK5 binding to MEKK2 mutant; in the data active means percent response above about 24%, passing the limit was not always enough
# MEKK2 WT-MEK5: raises or lowers MEK5 binding to wildtype human MEKK2 PB1 domain; Q9Y2U5; binding response (% of control), % at 10 µM; hit rate 1.1% among 290,000; bead flow cytometry, Alexa488-MEK5 binding to MEKK2 WT; actives lie on both sides; AID 1531; in the data active means binding response below about 67% or above about 130%
# UCH37 inh: blocks the human deubiquitinase UCH37. Q9Y5K5. hit rate 0.33% among 330,000. AID 588478. purified proteasome/UCH37, Ub-AMC cleavage fluorescence. inhibition, % (test concentration not listed);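 active means mean inhibition over replicate wells above about 20%, limit read from the data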;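 further: 0% = compound-free wells with enzyme and 100% = wells lacking proteasome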
# Target sequence (Q9Y5K5 whole entry, looked up): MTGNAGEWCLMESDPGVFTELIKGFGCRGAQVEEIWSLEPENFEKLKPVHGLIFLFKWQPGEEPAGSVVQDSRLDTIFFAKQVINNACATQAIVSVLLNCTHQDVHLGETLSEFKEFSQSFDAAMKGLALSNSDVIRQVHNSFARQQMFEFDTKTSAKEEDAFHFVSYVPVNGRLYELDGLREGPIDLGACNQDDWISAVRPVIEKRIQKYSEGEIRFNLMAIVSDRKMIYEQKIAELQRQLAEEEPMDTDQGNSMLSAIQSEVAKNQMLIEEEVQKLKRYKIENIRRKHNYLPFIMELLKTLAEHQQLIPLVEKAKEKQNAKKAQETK
#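 Assay system: Proteasome-bound UCH37. Buffer or medium: pH 7.4 Tris-HCl (50 mM) with ovalbumin, ATP-MgCl2, DTT. Incubation: 30 min preincubation with enzyme, 25 min cleavage at room temperature. Measured by: fluorescence, ex 355 nm, em 460 nm. Read-out basis: percent inhibition. Control set: wells without proteasome as full block, compound-free enzyme plus substrate as uninhibited.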
# Apaf1 inhib: inhibitors of human Apaf-1 apoptosome; O14727; reconstituted apoptosome caspase-3 activity, DEVD-Rh110 fluorescence; inhibition, % at 20 µM; hit rate 0.71% among 330,000; AID 489030; active means inhibition of at least 40% at 20 µM;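 further: plate controls were DMSO wells for no effect and DEVD-CHO caspase inhibitor wells for full effect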
#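 Assay system: Apoptosome proteins | Medium: pH 7.5 Hepes buffer with CHAPS, BSA, DTT | Also added: Cytochrome c and DEVD-Rh110 substrate | Times: 30 min plus 50 min, RT | Detection: Rhodamine 110 fluorescence at Ex 480/Em 540 nm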
# MEKK3 PB1 HTS: modulators (inhibitors or enhancers) of MEK5 binding to human MEKK3 PB1 domain; bead-based flow cytometry, Alexa488-MEK5 binding to MEKK3; actives lie on both sides; 0 = blocked by unlabeled MEK5, 100 = vehicle; Q99759; hit rate 1.4% among 290,000; binding response (% of control), % at 10 µM;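 active means binding response more than 3 SD above or below the average of its plate-row segment, actives on both sides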;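 further: Alexa488 bead fluorescence after subtracting the streptavidin-only scavenger bead signal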
# UBC13 inh: inhibitors of human UBC13 polyubiquitin chain formation | P61088 | inhibition, % at 20 µM | hit rate 0.47% among 330,000 | TR-FRET; in the data active means inhibition above about 45%, passing the limit was not always enough
# Target sequence (P61088 whole entry, looked up): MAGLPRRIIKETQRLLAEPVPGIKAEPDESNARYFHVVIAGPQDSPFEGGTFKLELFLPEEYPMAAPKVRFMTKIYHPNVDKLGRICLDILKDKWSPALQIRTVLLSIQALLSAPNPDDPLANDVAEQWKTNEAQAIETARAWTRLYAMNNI
# MEKK2wt confirm: raises or lowers MEK5 binding to wildtype human MEKK2, retest | shares compounds with MEKK3 PB1 HTS | bead flow cytometry, Alexa488-MEK5 binding to MEKK2 WT; actives lie on both sides | binding response (% of control), % at 10 µM | hit rate 2.4% among 5,900 | AID 1892; in the data active means binding response below about 16% or above about 210%; inactive means in between
# MEKK2mut confirm: signal of MEK5 binding to mutant human MEKK2, retest | shares compounds with MEKK3 PB1 HTS | bead flow cytometry, Alexa488-MEK5 binding to MEKK2 mutant | percent response, % at 10 µM | hit rate 2% among 5,900 | AID 1893; in the data active means percent response mostly above about 71%, no sharp cut-off; inactive means mostly below about 38%;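 further: higher means compound restores mutant binding toward wildtype level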
# MEKK3-MEK5 inh: confirmation of inhibitors of MEK5 binding to human MEKK3. AID 1894. hit rate 1.8% among 5,900. shares compounds with MEKK3 PB1 HTS. bead flow cytometry, Alexa488-MEK5 binding to MEKK3; hits give low values. binding response (% of control), % at 10 µM;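 active means binding response below 72% of control, or above a set upper limit, though filed actives all read lower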;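 further: 100% = DMSO only wells and 0% = binding blocked by excess unlabeled MEK5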
# * marks the source's active call; other numbers are inactive results; nt = not tested or not shown; [ ] = dose if it differs, or a comment. A selection: hits, their analogues and other compounds. The true share with any hit is near 3%.
SMILES,MEKK2mut PB1 HTS,MEKK2 WT-MEK5,UCH37 inh,Apaf1 inhib,MEKK3 PB1 HTS,UBC13 inh,MEKK2wt confirm,MEKK2mut confirm,MEKK3-MEK5 inh
CC(Oc1ccccc1)C(=O)N1CCN(c2ncccn2)CC1 (centres undefined),nt,nt,-3,-2,nt,7,nt,nt,nt
COc1cc(C2CC(=O)Oc3c(C(CCN4CCCC(C)C4)c4ccc(N(C)C)cc4)c(OC)cc(OC)c32)cc(OC)c1OC (centres undefined),5,154*,1,15,124,29,119,13,105
COC(=O)c1ccc(CSc2nnc(-c3ccc4c(c3)OCO4)n2-c2ccccc2)o1,4,109,5,15,131*,-5,104,3,105
CCC1CCCCN1C(=S)NC(=O)c1cc(S(=O)(=O)N2CCOCC2)ccc1C (centres undefined),-2,99,4,-15,96,17,nt,nt,nt
CC(C)CCNC(=O)Cc1csc(-c2ccccc2)n1,-46,3.0*[inhibitor],5,-4,2.0*[inhibitor],-10,92,-6,91
COc1cc(/C=N/N2CCN(C3c4ccccc4-c4ccccc43)CC2)cc(OC)c1OC,-1,106,nt,15,130*,-12,109,3,105
CNC(=O)NC(=O)CSc1ccc(NC(C)=O)cc1,8,125,5,1,128*,9,105,3,99
Cc1ccccc1Oc1nc2ccccn2c(=O)c1/C=C(\C#N)C(=O)Nc1c(C)n(C)n(-c2ccccc2)c1=O,0,101,-15,-4,122,-10,nt,nt,nt
Cc1ccc(C2=N/C(=C\N3CCCCC3)C(=O)O2)cc1,0,101,16,4,101,-3,nt,nt,nt
CCCc1nc2ccccc2c(=O)n1N=Cc1ccc(O)c(O)c1,nt,nt,2,nt,nt,nt,nt,nt,nt
CCOc1ccc(/C=N/NC(=O)C(C)N(c2ccc(OC)cc2)S(C)(=O)=O)cc1OCC (centres undefined),-3,93,nt,-2,97,-16,nt,nt,nt
CC1CCCCN1c1nc2nonc2nc1N1CCCCC1C (centres undefined),6,97,4,9,126*,2,98,-2,99
O=C1c2ccccc2C(=O)N1OCCOCCOCCBr,-26,-2.0*[inhibitor],2,-17,1.0*[inhibitor],8,102,2,102
CCOc1cccc(C(=O)Nc2ccc(N3CCCC3)cc2)c1,9,144*,0,27,107,-7,113,5,104
CC(C)Cc1ccccc1O,-3,101,nt,8,104,-1,nt,nt,nt
O=C(O)CC1(CC(=O)Nc2ccc(Cl)cc2C(=O)c2ccccc2)CCCC1,0,103,5,4,105,-7,nt,nt,nt
COCc1cc(C)n(CC(=O)Nc2ccccc2C(=O)OC)c(=O)c1C#N,-17,2.0*[inhibitor],-30,1,2.0*[inhibitor],5,99,1,103
CCOC(=O)Nc1cc(Br)c2c(c1)OCCO2,-20,-4.0*[inhibitor],6,7,0.0*[inhibitor],1,103,1,104
O=C(CNS(=O)(=O)c1ccccc1)N1CCN(c2ccccc2)CC1,0,99,2,-13,100,2,nt,nt,nt
O=C(COc1ccccc1)NC1CCCCCCC1,0,98,2,6,96,-3,nt,nt,nt
CCOC(=O)CNC(=O)c1nn(-c2ccc(OCC)cc2)c(=O)c2ccccc12,4,98,-3,0,101,1,nt,nt,nt
COc1cc(NC(=O)c2cc(C)nc3ccccc23)cc(OC)c1,7,117,1,8,129*,-7,96,-4,98
Nc1cc(N2CCOCC2)c(Cl)cc1[N+](=O)[O-],-2,95,6,-17,73*[inhibitor],-20,97,-2,103
CN(C)CCCNC(=O)/C(=C\c1ccc(-c2cccc([N+](=O)[O-])c2)o1)NC(=O)c1ccccc1,6,101,4,13,109,29,nt,nt,nt
COc1cccc(OCC(=O)Nc2ccccc2C(=O)Nc2ccc(C(=O)O)cc2)c1,-12,82,6,-3,78,-6,nt,nt,nt
SMILES,MEKK2mut PB1 HTS,MEKK2 WT-MEK5,UCH37 inh,Apaf1 inhib,MEKK3 PB1 HTS,UBC13 inh,MEKK2wt confirm,MEKK2mut confirm,MEKK3-MEK5 inh
Cc1ccccc1-n1nc(C)c2cc(C(=O)N3CCOCC3)sc21,32,211*,1,-1,103,8,103,7,106
CC(=O)c1c(C)[nH]c(C(=O)COC(=O)CCSc2ccccc2)c1C,1,113,7,2,155*,2,94,-6,102
COc1ccc(C(=O)Nn2c(C)ccc2C)cc1OC,2,95,-3,-6,96,6,nt,nt,nt
NC(=O)CC(NC(=O)c1cccc(Br)c1)c1ccc(N2CCC(N3CCCC3)CC2)c([N+](=O)[O-])c1 (centres undefined),21,153*,2,-2,110,-7,125,9,100
Nc1nnc(SCC(=O)NC23CC4CC(CC(C4)C2)C3)s1,-18,39*[inhibitor],3,-6,41*[inhibitor],-8,110,5,103
Cc1ccc2oc(=O)c3cc(C(=O)NCCCN4CCCCCC4)sc3c2c1,7,132,-31,26,102,15,nt,nt,nt
O=C(CSc1cc(Cl)ccc1Cl)NC1CCCc2ccccc21 (centres undefined),-1,101,4,4,100,-7,nt,nt,nt
CC(=O)Nc1ccc(NC(=O)CCOc2ccccc2C)cc1,1,104,2,-2,104,0,nt,nt,nt
CCc1cc2c(=O)[nH]c(N3CCOCC3)nc2s1,2,104,3,1,93,2,nt,nt,nt
O=C(CSC1=Nc2ccccc2C2=NC(c3ccccc3)C(=O)N12)NC1CCCCC1 (centres undefined),6,125,-176,13,124*,1,101,2,103
COc1ccc(-c2cc(C(F)F)n3ncc(C(=O)NCC4CCCO4)c3n2)cc1 (centres undefined),4,107,-39,7,105,24,nt,nt,nt
O=C(C1=C(O)C(=O)N(CCN2CCOCC2)C1c1ccc(Br)cc1)c1cc2ccccc2o1 (centres undefined),-1,100,7,-1,98,-6,nt,nt,nt
